In general, IC50 refers to the concentration that gives 50% inhibition.

Results on 12 molecules are retold here after ChEMBL document CHEMBL4422683, “Synthesis of 2-,4,-6-, and/or 7-substituted quinoline derivatives as human dihydroorotate dehydrogenase (hDHODH) inhibitors and anticancer agents: 3D QSAR-assisted design” (Bioorg Med Chem Lett, 2019).

The structures appear in SMILES notation. Some results are limits rather than exact numbers.

The subject of one test is MDA-MB-231. As to the kind of experiment: Antiproliferative activity against human MDA-MB-231 cells after 48 hrs by MTT assay. It is filed as functional, cell-based. The following applies: MDA-MB-231, 48 h. An outline of the steps: (§1)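 MTT antiproliferative screen on human colorectal adenocarcinoma HT-29 and breast cancer MDA-MB-231 cells. Cell growth inhibition IC50 was read from the dose-response curve.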
(In general: Formazan colour is commonly taken as a measure of viable cells.)

In test [1] the target is Dihydroorotate dehydrogenase (quinone), mitochondrial (Homo sapiens, UniProt Q02127). As to the kind of experiment: Inhibition of human recombinant N-terminal His-tagged DHODH (31 to 395 residues) expressed in Escherichia coli using DHO as substrate measured after 20 mins by DCPI dye-based assay.
Dihydroorotate dehydrogenase (quinone), mitochondrial, sequence (Q02127 whole entry, the tested form may be a part): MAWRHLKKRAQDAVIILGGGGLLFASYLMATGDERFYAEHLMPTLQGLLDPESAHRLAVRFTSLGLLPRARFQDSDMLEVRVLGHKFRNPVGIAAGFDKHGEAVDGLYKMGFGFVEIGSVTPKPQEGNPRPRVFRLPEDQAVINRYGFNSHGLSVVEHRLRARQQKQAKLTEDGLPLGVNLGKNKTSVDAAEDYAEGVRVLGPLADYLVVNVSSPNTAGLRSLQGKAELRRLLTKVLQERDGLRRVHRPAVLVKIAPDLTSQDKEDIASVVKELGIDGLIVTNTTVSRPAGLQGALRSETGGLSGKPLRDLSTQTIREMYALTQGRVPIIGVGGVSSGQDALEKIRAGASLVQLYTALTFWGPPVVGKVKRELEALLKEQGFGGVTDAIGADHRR
For a further test, the system named is HT-29. As to the kind of experiment: Antiproliferative activity against human HT-29 cells after 48 hrs by MTT assay. The format is functional, cell-based. The following applies: HT-29, 48 h. The method in brief: as §1

Regarding `O=C(OCc1ccccc1)c1cc(-c2ccc(Cl)cc2)nc2cc(Cl)c(Cl)cc12`, the half-inhibitory concentration (IC50) with MDA-MB-231 was greater than 100 µM; in test [1], 7.48 µM; with HT-29, 48.7 µM.

As for `COc1ccc(-c2cc(COCc3ccccc3)c3cc(C)ccc3n2)cc1`, the IC50 in the test on MDA-MB-231 and in the test with HT-29 was greater than 100 µM each time.

With `COc1ccc(-c2cc(COCc3ccccc3)c3cc(Cl)c(Cl)cc3n2)cc1`, the IC50 was greater than 100 µM with MDA-MB-231, 15.5 µM in test [1] and greater than 100 µM in the test with HT-29.

For the molecule `Cc1ccc2nc(-c3ccc(F)cc3)cc(C(=O)OCc3ccccc3)c2c1`, the 50% inhibitory concentration (IC50) stood at 13.2 µM in the test with MDA-MB-231, 1.56 µM in test [1] and 15.1 µM with HT-29.

Take `COc1ccc(-c2cc(C(=O)OCc3ccccc3)c3cc(C)ccc3n2)cc1`: the IC50 amounted to 20.5 µM with MDA-MB-231, 1.96 µM in test [1] and 17.3 µM in the test on HT-29.

Consider `Clc1ccc(-c2cc(COCc3ccccc3)c3cc(Cl)c(Cl)cc3n2)cc1`, for which the IC50 with MDA-MB-231 is greater than 100 µM; in test [1], 1.22 µM; in the test with HT-29, 16.8 µM.

Turning to `Cc1ccc2nc(-c3ccc(F)cc3)cc(COCc3ccccc3)c2c1`, the results for the half-maximal inhibitory concentration (IC50) (in the test on MDA-MB-231; in test [1]; in the test with HT-29) were greater than 100 µM, 13.4 µM and greater than 100 µM, respectively.

With `Cc1ccc2nc(-c3ccc(Cl)cc3)cc(COCc3ccccc3)c2c1`, the IC50 in the test on MDA-MB-231 and with HT-29 was greater than 100 µM in each case.

Take `COc1ccc(-c2cc(C(=O)OCc3ccccc3)c3cc(Cl)c(Cl)cc3n2)cc1`: the IC50 was 39.2 µM in the test on MDA-MB-231, 3.34 µM in test [1] and 42.2 µM in the test with HT-29.

As to `Cc1ccc2nc(-c3ccc(Cl)cc3)cc(C(=O)OCc3ccccc3)c2c1`, the concentration for half-maximal inhibition (IC50) in the test with MDA-MB-231 is greater than 100 µM; in test [1], 7.37 µM; in the test on HT-29, greater than 100 µM.

For the molecule `Cc1c(-c2ccc(-c3ccccc3F)cc2)nc2ccc(F)cc2c1C(=O)O` [BREQUINAR SODIUM], the IC50 in the test on MDA-MB-231 is 12.5 µM; with HT-29, 14 µM.

Consider `CC(=O)O[C@H]1C(=O)[C@@]2(C)[C@H]([C@H](OC(=O)c3ccccc3)[C@]3(O)C[C@H](OC(=O)[C@H](O)[C@@H](NC(=O)c4ccccc4)c4ccccc4)C(C)=C1C3(C)C)[C@]1(OC(C)=O)CO[C@@H]1C[C@@H]2O` [PACLITAXEL], for which the IC50 stood at 13.2 µM in the test on MDA-MB-231 and 14.6 µM with HT-29.
